Measurements taken from ChEMBL document CHEMBL1131024, “N-Arylalkyl pseudopeptide inhibitors of farnesyltransferase” (J Med Chem, 1998).
Values after ≈ are worked out from the molar mass of the structure shown.

Legend:
[1] = molecular target: Protein farnesyltransferase (Homo sapiens, UniProt P49354+P49356); assay: Inhibition of [3H]FPP incorporation into recombinant human Ha-Ras by Farnesyltransferase; format: protein-complex assay
Method in brief: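 FTase, either purified from bovine brain or homogeneous human recombinant, transferred [³H]FPP onto recombinant Ha-Ras. Total protein was acid-precipitated and protein-bound FPP was counted by scintillation. IC50 is the concentration inhibiting 50% of [³H]FPP incorporation.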

[2] = molecular target: Geranylgeranyl transferase type I (Bos taurus, UniProt P29702+Q5EAD5); assay: Inhibition of bovine Geranylgeranyl transferase type I; format: protein-complex assay
[3] = tested on: NIH3T3; assay: Highest nontoxic concentration in NIH3T3 cells by MTT staining; format: functional, Mus musculus
Method in brief: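 NIH 3T3 cells were exposed to compound for 48 h, and viability was read by MTT staining. The endpoint is the highest concentration the cells tolerated.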

[4] = molecular target: Protein farnesyltransferase (Mus musculus, UniProt Q61239+Q8K2I1); assay: Inhibition of post-translational processing of v-Ras protein in NIH3T3 cells; format: functional, cell-based
Method in brief: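 v-ras-transformed NIH 3T3 cells were incubated 24 h with compound or solvent control and labeled with [³⁵S]methionine over the final 20 h. Processed (farnesylated) Ras was resolved by SDS-PAGE. Lovastatin at 15 µM served as positive control.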

[5] = molecular target: T1, Protein farnesyltransferase (Bos taurus, UniProt P29702+P49355); assay: Inhibition of bovine brain Farnesyltransferase at 10 pM; conditions: in the assay text read “at approximately 1 nM” for “at 10 pM”
[6] = tested on: Rat1; assay: Inhibition of colony formation in Rat 1-v-ras-transformed cells in soft agar; format: functional
Method in brief: (§1)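 Rat1 cells transformed by v-ras or v-raf were grown in soft agar for about 2 weeks, fed twice weekly. MIC is the minimum concentration reducing colony size and number relative to vehicle-treated controls.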

[7] = tested on: Rat1; assay: Inhibition of colony formation in Rat 1-v-raf-transformed cells in soft agar; format: functional; method in brief: as §1
[8] = molecular target: T1, Protein farnesyltransferase; assay: Inhibition of bovine brain Farnesyltransferase at 1 nM
Method in brief: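 Bovine brain FTase at approximately 1 nM transferred [³H]FPP onto recombinant human Ha-Ras. Acid-precipitated protein-bound label was counted by scintillation. IC50 is the concentration giving 50% inhibition of incorporation.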

SMILES	IC50 [1] [nM]	IC50 [2] [nM]	also measured
CCC[C@@H](C(=O)N[C@@H](CCO)C(=O)O)N(C)C[C@@H](NC[C@@H](N)CS)[C@H](C)CC	21	43000	
CC[C@@H](C)[C@@H](CN(CC(=O)N[C@@H](CCO)C(=O)O)Cc1cccc2ccccc12)NC[C@@H](N)CS	0.123	10	
CCC(C)[C@@H](CN(CC(=O)N[C@@H](CCSC)C(=O)OC)Cc1ccccc1)NC[C@@H](N)CS (stereo partly specified)			CTE [3]: 10 µM; IC50 [4]: 100 nM
CCC[C@H](NC[C@@H](NC[C@@H](N)CS)[C@H](C)CC)C(=O)N[C@@H](CCO)C(=O)O		10000	IC50 [5]: 27 nM
CC[C@@H](C)[C@@H](C(=O)N[C@H]1CCOC1=O)N(C)C[C@@H](NC[C@@H](N)CS)[C@H](C)CC			CTE [3]: 500 µM; IC50 [4]: 25000 nM; MIC [6]: 500 µM (≈ 208 µg/mL)
CC[C@@H](C)[C@@H](CN(CC(=O)N[C@@H](CCSC)C(=O)O)Cc1ccccc1)NC[C@@H](N)CS	1.2	450	
CC[C@@H](C)[C@@H](CN(C)[C@@H](Cc1ccccc1)C(=O)N[C@@H](CCO)C(=O)O)NC[C@@H](N)CS	1600		
CC[C@@H](C)[C@@H](CN(C)[C@H](C(=O)N[C@@H](CCSC)C(=O)O)[C@@H](C)CC)NC[C@@H](N)CS	25	4700	
CC[C@H](C)[C@H](NC[C@@H](NC[C@@H](N)CS)[C@@H](C)CC)C(=O)N[C@@H](CCO)C(=O)O	20		
CC[C@@H](C)[C@@H](CN(C)[C@@H](Cc1ccccc1)C(=O)N[C@@H](CCSC)C(=O)O)NC[C@@H](N)CS	42		
CC[C@@H](C)[C@@H](CN(Cc1ccccc1)[C@@H](Cc1ccccc1)C(=O)N[C@@H](CCSC)C(=O)O)NC[C@@H](N)CS	1400		
CC[C@@H](C)[C@@H](CN(CC(=O)N[C@@H](CCSC)C(=O)O)Cc1ccccc1)NCCCS	2.2	39000	
CC[C@@H](C)[C@@H](CN(CC(=O)N[C@@H](CCSC)C(=O)OC)Cc1cccc2ccccc12)NC[C@@H](N)CS			CTE [3]: 5 µM; MIC [7]: > 5 µM; IC50 [4]: 500 nM; MIC [6]: 2.5 µM (≈ 1.37 µg/mL)
CC[C@@H](C)[C@@H](CN(C)CC(=O)N[C@@H](CCO)C(=O)O)NC[C@@H](N)CS		10000	IC50 [5]: 83 nM
CC[C@@H](C)[C@@H](CN[C@H](C(=O)N[C@@H](CCSC)C(=O)O)[C@@H](C)CC)NC[C@@H](N)CS	30		
CC[C@@H](C)[C@@H](CN[C@@H](Cc1ccccc1)C(=O)N[C@@H](CCO)C(=O)O)NC[C@@H](N)CS		10000	IC50 [8]: 26 nM
CC[C@@H](C)[C@H](NC[C@@H](NC[C@@H](N)CS)[C@H](C)CC)C(=O)N[C@H]1CCOC1=O			CTE [3]: >1000 µM; MIC [7]: > 1000 µM; IC50 [4]: 100000 nM; MIC [6]: 1000 µM (≈ 403 µg/mL)
CC[C@@H](C)[C@@H](CN[C@@H](Cc1ccccc1)C(=O)N[C@@H](CCSC)C(=O)O)NC[C@@H](N)CS	4.8	5750	
